Experiments:
[1] = tested on: Daoy; assay: Cytotoxicity against human Daoy cells by MTT assay; assay type: functional; settings: read-out: ED50 (the source's name)
In short: (§1)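 Cells grown in serum-supplemented RPMI-1640 at 37 °C, 5% CO2. Seeded at 2880 cells/well for 4 h, then samples added at 1, 10, 20 and 40 µg/mL and incubated 3 days at 37 °C. MTT added for 5 h, formazan dissolved in DMSO, absorbance read at 550 nm. ED50 is the concentration giving 50% reduction of absorbance relative to untreated cells.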

[2] = tested on: WiDr; assay: Cytotoxicity against human WiDr cells by MTT assay; assay type: functional; settings: read-out: ED50 (the source's name); in short: as §1

C=C1CC[C@@H]2CC[C@]34O[C@@]3(C2(C)C)[C@@](O)(C/C(C)=C/C(=O)C1)O[C@H]4OC
EC50 [1]: 40 µM
EC50 [2]: 54 µM

C=C1CC[C@@H]2CCC(=O)[C@@](O)([C@@H](O)C/C(C)=C/C(=O)C1)C2(C)C [CESPIHYPOTIN T]
EC50 [1]: 9.3 µM
EC50 [2]: 7.5 µM

C=C1CC[C@@H]2CCC3=C([C@@H](C/C(C)=C/C(=O)C1)OC3=O)C2(C)C [CESPIHYPOTIN R]
EC50 [1]: > 55 µM
EC50 [2]: 50 µM

C=C1CC[C@@H]2CCC3=C(C2(C)C)[C@](O)(C/C(C)=C/[C@@H](O)C1)OC3=O [CESPIHYPOTIN V]
EC50 [1]: 60 µM
EC50 [2]: > 60 µM

CO[C@@]12[C@H](COC(N)=O)C3=C(C(=O)C(C)=C(N)C3=O)N1C[C@@H]1N[C@@H]12 [MITOMYCIN]
EC50 [1]: 0.21 µM
EC50 [2]: 0.18 µM

C=C1CC[C@@H]2CCC3=C([C@@H](C[C@]4(C)O[C@H]4[C@@H](O)C1)OC3=O)C2(C)C [CESPIHYPOTIN U]
EC50 [1]: > 60 µM
EC50 [2]: > 60 µM

C=C1CC[C@@H]2CCC3=C(C2(C)C)[C@@](OC)(C/C(C)=C/[C@@H](O)C1)O[C@H]3OC [CESPIHYPOTIN Q]
EC50 [1]: > 55 µM
EC50 [2]: > 55 µM
